# Molecular target: Phosphatidylinositol 3-kinase regulatory subunit alpha/4,5-bisphosphate 3-kinase catalytic subunit alpha isoform (Homo sapiens, UniProt P27986+P42336)
# Assay: Inhibition of human PI3K p110alpha/p85alpha expressed in baculovirus preincubated for 20 mins followed by addition of phosphorylate phosphatidylinositol-4,5-bisphosphate as substrate and ATP measured after 15 mins by AlphaScreen competition assay
# Method in brief: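 Purified baculovirus-expressed human p110/p85α preincubated with compound 20 min at room temperature. Then 4 µM PI(4,5)P2 and 10 µM ATP (5 mM Hepes pH 7.5, 2.5 mM MgCl2) added for 15 min at 37 °C. PIP3 product detected by AlphaScreen competition using GST-GRP1, biotin-PIP3 and anti-GST acceptor/streptavidin donor beads, 1 h at room temperature.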
# Sequence of Phosphatidylinositol 3-kinase regulatory subunit alpha/4,5-bisphosphate 3-kinase catalytic subunit alpha isoform (P27986 whole entry, canonical isoform): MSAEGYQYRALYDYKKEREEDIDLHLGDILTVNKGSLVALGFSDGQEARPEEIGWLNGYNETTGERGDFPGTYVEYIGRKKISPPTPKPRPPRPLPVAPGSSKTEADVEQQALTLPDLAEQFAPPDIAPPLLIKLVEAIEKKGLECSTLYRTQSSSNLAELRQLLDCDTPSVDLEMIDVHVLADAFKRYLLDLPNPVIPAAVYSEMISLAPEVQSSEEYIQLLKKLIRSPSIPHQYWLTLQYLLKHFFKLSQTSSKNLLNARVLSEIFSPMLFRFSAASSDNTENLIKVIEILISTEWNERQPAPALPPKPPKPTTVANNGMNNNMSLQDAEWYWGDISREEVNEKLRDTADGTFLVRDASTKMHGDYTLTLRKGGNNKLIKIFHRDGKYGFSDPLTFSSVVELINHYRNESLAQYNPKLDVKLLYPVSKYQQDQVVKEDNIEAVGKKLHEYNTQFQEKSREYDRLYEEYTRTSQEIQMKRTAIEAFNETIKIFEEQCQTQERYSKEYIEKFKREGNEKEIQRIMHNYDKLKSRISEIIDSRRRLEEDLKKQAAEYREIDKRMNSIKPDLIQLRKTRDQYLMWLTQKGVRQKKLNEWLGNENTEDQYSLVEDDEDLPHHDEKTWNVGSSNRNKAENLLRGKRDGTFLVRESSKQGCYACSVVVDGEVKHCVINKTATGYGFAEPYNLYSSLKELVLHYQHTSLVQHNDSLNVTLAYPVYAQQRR
# Sequence of Phosphatidylinositol 3-kinase regulatory subunit alpha/4,5-bisphosphate 3-kinase catalytic subunit alpha isoform (P42336 whole entry, canonical isoform): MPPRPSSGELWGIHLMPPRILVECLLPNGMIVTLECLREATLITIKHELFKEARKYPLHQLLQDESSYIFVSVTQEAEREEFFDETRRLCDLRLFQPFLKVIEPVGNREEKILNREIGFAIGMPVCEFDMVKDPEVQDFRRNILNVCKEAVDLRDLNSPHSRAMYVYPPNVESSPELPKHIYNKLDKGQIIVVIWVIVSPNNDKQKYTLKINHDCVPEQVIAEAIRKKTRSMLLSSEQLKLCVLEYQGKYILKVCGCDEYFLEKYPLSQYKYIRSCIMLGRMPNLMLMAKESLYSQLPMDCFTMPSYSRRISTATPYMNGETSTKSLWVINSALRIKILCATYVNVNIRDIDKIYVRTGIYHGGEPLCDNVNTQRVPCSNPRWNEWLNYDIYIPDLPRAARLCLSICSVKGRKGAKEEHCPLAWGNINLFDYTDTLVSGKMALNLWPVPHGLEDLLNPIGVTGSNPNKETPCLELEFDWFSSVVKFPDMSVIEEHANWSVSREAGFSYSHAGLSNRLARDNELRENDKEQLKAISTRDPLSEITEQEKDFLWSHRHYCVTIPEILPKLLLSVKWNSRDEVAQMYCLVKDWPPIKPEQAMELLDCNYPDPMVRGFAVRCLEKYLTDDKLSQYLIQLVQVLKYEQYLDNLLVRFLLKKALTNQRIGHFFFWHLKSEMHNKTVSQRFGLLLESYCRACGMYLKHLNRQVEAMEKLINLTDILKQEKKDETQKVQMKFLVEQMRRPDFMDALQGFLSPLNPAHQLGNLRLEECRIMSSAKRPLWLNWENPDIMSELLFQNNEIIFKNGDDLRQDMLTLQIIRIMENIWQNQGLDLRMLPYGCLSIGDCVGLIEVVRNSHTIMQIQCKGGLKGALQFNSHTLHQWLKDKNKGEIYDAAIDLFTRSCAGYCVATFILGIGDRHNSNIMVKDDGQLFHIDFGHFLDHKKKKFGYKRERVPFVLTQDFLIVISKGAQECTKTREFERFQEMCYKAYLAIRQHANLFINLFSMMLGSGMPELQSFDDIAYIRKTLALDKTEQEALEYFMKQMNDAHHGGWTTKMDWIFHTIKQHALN
row,IC50,Structure (SMILES)
1,22 nM,CCN1CCN(c2cc(F)c(NC(=O)N3CCc4c(-c5cnc(N)nc5)nc(N5CCOCC5)nc43)c(F)c2)CC1
2,10 nM,CCN1CCN(c2ccc(NC(=O)N3CCc4c(-c5cnc(N)nc5)nc(N5CCOCC5)nc43)c(C)c2)CC1

# Source: BindingDB's records for doi:10.1016/j.bmc.2016.04.060 (Chugai Pharmaceutical, 2016)
